According to ChEMBL document CHEMBL4219184, “Design, synthesis, and biological evaluation of new B-RafV600E kinase inhibitors” (Bioorg Med Chem, 2018):
Activity calls are given as the source filed them. The rule behind the calls is not given here.

Columns and labels:
A-375 [1] = assay: Antiproliferative activity against human A375 cells harboring BRAF V600E mutant after 48 hrs by MTT assay; format: functional, cell-based; conditions: A-375, 48 h
How it was run: (§1)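 MTT assay. Cells seeded at 10^4 per well in 96-well plates and left 24 h. Compounds then added at 0.01, 0.1, 1, 10 and 100 µM for 48 h. IC50 values calculated from the viability data.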

[2] = target: Serine/threonine-protein kinase B-raf (Mus musculus, UniProt P28028, V600E); assay: Inhibition of mouse full length GST-tagged BRAF V600E mutant using recombinant human full length N-terminal His-tagged MEK1 as substrate preincubated for 1 hr followed by substrate addition measured after 25 mins by Nu-page gel-based phosphor screen analysis
Sequence of Serine/threonine-protein kinase B-raf (Mus musculus, UniProt P28028, V600E) (P28028 whole entry, looked up, stated change not applied): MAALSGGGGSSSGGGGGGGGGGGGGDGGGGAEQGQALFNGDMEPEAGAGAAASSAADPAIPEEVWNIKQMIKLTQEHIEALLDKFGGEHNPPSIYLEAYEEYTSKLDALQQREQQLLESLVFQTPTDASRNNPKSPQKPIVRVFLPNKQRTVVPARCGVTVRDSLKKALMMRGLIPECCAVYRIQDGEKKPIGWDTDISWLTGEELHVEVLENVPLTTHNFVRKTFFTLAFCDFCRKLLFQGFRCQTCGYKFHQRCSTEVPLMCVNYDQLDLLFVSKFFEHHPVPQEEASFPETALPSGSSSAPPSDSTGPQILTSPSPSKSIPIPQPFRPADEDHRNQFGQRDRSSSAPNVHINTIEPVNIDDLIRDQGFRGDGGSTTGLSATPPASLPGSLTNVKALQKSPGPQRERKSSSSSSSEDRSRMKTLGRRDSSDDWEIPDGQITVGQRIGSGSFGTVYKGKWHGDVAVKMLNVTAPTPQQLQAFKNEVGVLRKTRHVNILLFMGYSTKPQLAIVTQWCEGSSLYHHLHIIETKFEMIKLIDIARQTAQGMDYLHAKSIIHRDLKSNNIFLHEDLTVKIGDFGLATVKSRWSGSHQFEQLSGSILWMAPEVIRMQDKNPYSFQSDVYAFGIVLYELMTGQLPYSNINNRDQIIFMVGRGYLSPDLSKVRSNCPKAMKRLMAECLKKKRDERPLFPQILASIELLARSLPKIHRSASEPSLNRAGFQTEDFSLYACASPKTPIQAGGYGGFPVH

HT-29 = assay: Antiproliferative activity against human HT-29 cells harboring BRAF V600E mutant after 48 hrs by MTT assay; format: functional, cell-based; conditions: HT-29, 48 h; how it was run: as §1
HCT-116 = assay: Antiproliferative activity against wild type BRAF expressing human HCT116 cells after 48 hrs by MTT assay; format: functional, cell-based; conditions: HCT-116, 48 h; how it was run: as §1
[3] = Antiproliferative activity against wild type BRAF expressing human WM1361 cells after 48 hrs by MTT assay; format: functional; conditions: WM1361, 48 h; how it was run: as §1
[4] = target: T1, Serine/threonine-protein kinase B-raf (Homo sapiens, UniProt P15056); assay: Inhibition of wild type BRAF in human WM1361 cells assessed as reduction in MEK phosphorylation at 0.5 uM by Western blot analysis; format: cell-based
T1 sequence (P15056 whole entry): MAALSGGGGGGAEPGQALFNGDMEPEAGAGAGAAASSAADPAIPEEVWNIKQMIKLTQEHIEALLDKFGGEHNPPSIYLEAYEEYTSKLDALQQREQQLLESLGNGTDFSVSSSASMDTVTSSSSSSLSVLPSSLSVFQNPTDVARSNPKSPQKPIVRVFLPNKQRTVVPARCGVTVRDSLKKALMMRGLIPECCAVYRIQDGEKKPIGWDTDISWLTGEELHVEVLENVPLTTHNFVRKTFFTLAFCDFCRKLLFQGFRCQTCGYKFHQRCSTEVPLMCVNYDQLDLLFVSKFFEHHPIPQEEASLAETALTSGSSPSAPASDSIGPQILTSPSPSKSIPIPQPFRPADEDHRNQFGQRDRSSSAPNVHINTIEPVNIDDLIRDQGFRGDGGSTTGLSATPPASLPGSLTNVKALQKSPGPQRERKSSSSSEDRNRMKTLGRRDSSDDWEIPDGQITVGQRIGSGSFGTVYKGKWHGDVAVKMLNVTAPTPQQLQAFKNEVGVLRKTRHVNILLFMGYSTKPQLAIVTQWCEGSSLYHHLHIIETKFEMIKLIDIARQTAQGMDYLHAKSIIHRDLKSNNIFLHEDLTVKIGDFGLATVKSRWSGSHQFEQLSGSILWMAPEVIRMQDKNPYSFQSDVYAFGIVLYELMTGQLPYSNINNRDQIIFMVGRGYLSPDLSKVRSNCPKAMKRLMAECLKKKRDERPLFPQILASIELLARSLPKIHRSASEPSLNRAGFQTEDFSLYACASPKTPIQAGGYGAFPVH
How it was run: (§2)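 Cells in 6-well plates were lysed in RIPA with PMSF on ice for 30 min and cleared at 12,000 g, 4 °C. Protein was measured by BCA, run on SDS-PAGE and moved to PVDF. Blots were blocked in 5% milk/TBST, given primary antibodies (1:500–1:1000) overnight at 4 °C, then HRP secondaries (1:5000–1:10000) for 1 h. Bands were detected by ECL.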

[5] = target: T1, Serine/threonine-protein kinase B-raf; assay: Induction of wild type BRAF activation in human WM1361 cells assessed as increase in MEK phosphorylation up to 0.15 uM by Western blot analysis; format: cell-based; how it was run: as §2
A-375 [6] = assay: Induction of apoptosis in human A375 cells assessed as early apoptotic cells at 4 uM after 24 hrs by Annexin V-FITC/propidium iodide double staining-based flow cytometry (reference value: 1.19%); format: functional
A-375 [7] = assay: Induction of apoptosis in human A375 cells assessed as viable cells at 1 uM after 24 hrs by Annexin V-FITC/propidium iodide double staining-based flow cytometry (reference value: 96.2%); format: functional; conditions: A-375, 24 h, read-out: Activity
A-375 [8] = assay: Induction of apoptosis in human A375 cells assessed as necrotic cells at 1 uM after 24 hrs by Annexin V-FITC/propidium iodide double staining-based flow cytometry (reference value: 0.227%); format: functional
A-375 [9] = assay: Induction of apoptosis in human A375 cells assessed as early apoptotic cells at 1 uM after 24 hrs by Annexin V-FITC/propidium iodide double staining-based flow cytometry (reference value: 1.19%); format: functional
A-375 [10] = assay: Induction of apoptosis in human A375 cells assessed as late apoptotic cells at 2 uM after 24 hrs by Annexin V-FITC/propidium iodide double staining-based flow cytometry (reference value: 2.36%); format: functional
A-375 [11] = assay: Effect on total ERK protein levels in human A375 cells at 0.05 to 5 uM by Western blot analysis; format: ADME, cell-based; conditions: a-375, 5 µM; how it was run: as §2
A-375 [12] = assay: Induction of apoptosis in human A375 cells assessed as necrotic cells at 2 uM after 24 hrs by Annexin V-FITC/propidium iodide double staining-based flow cytometry (reference value: 0.227%); format: functional
A-375 [13] = assay: Induction of apoptosis in human A375 cells assessed as early apoptotic cells at 2 uM after 24 hrs by Annexin V-FITC/propidium iodide double staining-based flow cytometry (reference value: 1.19%); format: functional
A-375 [14] = assay: Induction of apoptosis in human A375 cells assessed as viable cells at 4 uM after 24 hrs by Annexin V-FITC/propidium iodide double staining-based flow cytometry (reference value: 96.2%); format: functional; conditions: A-375, 24 h, read-out: Activity
[15] = test system: Serine/threonine-protein kinase B-raf (Homo sapiens), P15056 [V600E]; assay: Inhibition of BRAF V600E mutant in human A375 cells assessed as reduction in ERK phosphorylation by Western blot analysis; format: cell-based; how it was run: as §2
Sequence of Serine/threonine-protein kinase B-raf (Homo sapiens), P15056 [V600E] (P15056 whole entry V600E): as the sequence (P15056 whole entry) above, with V600E counted along it

[16] = test system: Serine/threonine-protein kinase B-raf (Homo sapiens), P15056 [V600E]; assay: Inhibition of BRAF V600E mutant in human A375 cells assessed as reduction in MEK phosphorylation by Western blot analysis; format: cell-based; how it was run: as §2
[17] = target: T1, Serine/threonine-protein kinase B-raf; assay: Induction of wild type BRAF activation in human WM1361 cells assessed as increase in ERK phosphorylation up to 0.15 uM by Western blot analysis; format: cell-based; how it was run: as §2
A-375 [18] = assay: Effect on total MEK protein levels in human A375 cells at 0.05 to 5 uM by Western blot analysis; format: ADME, cell-based; conditions: a-375, 5 µM; how it was run: as §2
A-375 [19] = assay: Induction of apoptosis in human A375 cells after 24 hrs by Annexin V-FITC/propidium iodide double staining-based flow cytometry; format: functional, cell-based
A-375 [20] = assay: Induction of apoptosis in human A375 cells assessed as viable cells at 2 uM after 24 hrs by Annexin V-FITC/propidium iodide double staining-based flow cytometry (reference value: 96.2%); format: functional; conditions: A-375, 24 h, read-out: Activity
A-375 [21] = assay: Induction of apoptosis in human A375 cells assessed as necrotic cells at 4 uM after 24 hrs by Annexin V-FITC/propidium iodide double staining-based flow cytometry (reference value: 0.227%); format: functional
A-375 [22] = assay: Induction of apoptosis in human A375 cells assessed as late apoptotic cells at 4 uM after 24 hrs by Annexin V-FITC/propidium iodide double staining-based flow cytometry (reference value: 2.36%); format: functional
A-375 [23] = assay: Induction of apoptosis in human A375 cells assessed as late apoptotic cells at 1 uM after 24 hrs by Annexin V-FITC/propidium iodide double staining-based flow cytometry (reference value: 2.36%); format: functional
[24] = target: T1, Serine/threonine-protein kinase B-raf; assay: Inhibition of wild type BRAF in human WM1361 cells assessed as reduction in ERK phosphorylation at 0.5 uM by Western blot analysis; format: cell-based; how it was run: as §2

## O=C(Nc1cccc(C(=O)Nc2ccc3[nH]ncc3c2)c1)c1ccc(F)cc1
A-375 [1]
  IC50: 7.15 µM
[2]
  IC50: 1.57 µM
HT-29
  IC50: 12.2 µM
HCT-116
  IC50: 36.2 µM
[3]
  IC50: 29.2 µM

## O=C(Nc1ccc2[nH]ccc2c1)c1cccc(NC(=O)c2cccc(Cl)n2)c1
A-375 [1]
  IC50: 8.46 µM
[2]
  IC50: 6.57 µM
HT-29
  IC50: 19.6 µM
HCT-116
  IC50: 35.5 µM
[3]
  IC50: 19.2 µM

## O=C(Nc1ccc2[nH]ncc2c1)c1cccc(NC(=O)c2cccc(Cl)n2)c1
A-375 [1]
  IC50: 8.83 µM
[2]
  IC50: 1.05 µM
HT-29
  IC50: 12.2 µM
HCT-116
  IC50: 24.9 µM
[3]
  IC50: 27.2 µM

## O=C(Nc1cccc(C(=O)Nc2ccc3[nH]ncc3c2)c1)c1ccc(Oc2ccccc2)cc1
A-375 [1]
  IC50: 9.45 µM
[2]
  IC50: 5.27 µM
HT-29
  IC50: 18.5 µM
HCT-116
  IC50: 37.4 µM
[3]
  IC50: 29.6 µM

## O=C(Nc1cccc(C(=O)Nc2ccc3[nH]ccc3c2)c1)c1ccc(Oc2ccccc2)cc1
A-375 [1]
  IC50: 10.5 µM
[2]
  IC50: 5.72 µM
HT-29
  IC50: 21.1 µM
HCT-116
  IC50: 35.2 µM
[3]
  IC50: 21.6 µM

## O=C(Nc1cccc(C(=O)Nc2ccc3[nH]ccc3c2)c1)c1ccc(Cl)cc1
A-375 [1]
  IC50: 6.72 µM
[2]
  IC50: 2.61 µM
HT-29
  IC50: 11.1 µM
HCT-116
  IC50: 22.3 µM
[3]
  IC50: 19.6 µM

## CNC(=O)c1cc(Oc2ccc(NC(=O)Nc3ccc(Cl)c(C(F)(F)F)c3)cc2)ccn1 [SORAFENIB]
A-375 [1]
  IC50: 3.36 µM
HT-29
  IC50: 8.44 µM
HCT-116
  IC50: 23.3 µM
[3]
  IC50: 16.4 µM

## O=C(Nc1cccc(C(=O)Nc2ccc3[nH]ncc3c2)c1)c1cccc(F)c1
A-375 [1]
  IC50: 12.2 µM
[2]
  IC50: 8.71 µM
HT-29
  IC50: 19.2 µM
HCT-116
  IC50: 20.5 µM
[3]
  IC50: 38.4 µM

## O=C(Nc1ccc2[nH]ccc2c1)c1cccc(NC(=O)c2ccccn2)c1
A-375 [1]
  IC50: 5.78 µM
[2]
  IC50: 3.52 µM
HT-29
  IC50: 10.6 µM
HCT-116
  IC50: 23.8 µM
[3]
  IC50: 17.4 µM

## O=C(Nc1ccc2[nH]ncc2c1)c1cccc(NC(=O)c2ccc(Br)cn2)c1
A-375 [1]
  IC50: 7.58 µM
[2]
  IC50: 0.46 µM
HT-29
  IC50: 9.65 µM
HCT-116
  IC50: 22.2 µM
[3]
  IC50: 19.6 µM

## CC(C)(C)c1ccc(C(=O)Nc2cccc(C(=O)Nc3ccc4[nH]ncc4c3)c2)cc1
A-375 [1]
  IC50: 2.85 µM
[2]
  IC50: 0.75 µM
HT-29
  IC50: 10.9 µM
HCT-116
  IC50: 26.2 µM
[3]
  IC50: 18.4 µM

## O=C(Nc1cccc(C(=O)Nc2ccc3[nH]ncc3c2)c1)c1ccc(Cl)cc1
A-375 [1]
  IC50: 7.62 µM
[2]
  IC50: 3.04 µM
HT-29
  IC50: 17.9 µM
HCT-116
  IC50: 32.5 µM
[3]
  IC50: 30.8 µM

## O=C(Nc1cccc(C(=O)Nc2ccc3[nH]ncc3c2)c1)c1cccc(Cl)c1
A-375 [1]
  IC50: 9.87 µM
[2]
  IC50: 4.94 µM
HT-29
  IC50: 20.5 µM
HCT-116
  IC50: 26.2 µM
[3]
  IC50: 25.5 µM

## O=C(Nc1ccc2[nH]ncc2c1)c1cccc(NC(=O)c2ccccn2)c1
A-375 [1]
  IC50: 8.29 µM
[2]
  IC50: 4.11 µM
HT-29
  IC50: 17.2 µM
HCT-116
  IC50: 35.9 µM
[3]
  IC50: 28.2 µM

## O=C(Nc1cccc(C(=O)Nc2ccc3[nH]ncc3c2)c1)c1ccc(C(F)(F)F)cc1
A-375 [1]
  IC50: 1.97 µM
[4]
  inhibition: Active
[5]
  Activity: Not Active
A-375 [6]
  Activity: 12.2%
A-375 [7]
  viability at 1 µM: 80.3%
A-375 [8]
  Activity: 1.56%
A-375 [9]
  Activity: 8.05%
A-375 [10]
  Activity: 14.6%
A-375 [11]
  Activity: Non-Toxic
[2]
  IC50: 0.18 µM
HT-29
  IC50: 4.41 µM
A-375 [12]
  Activity: 1.05%
A-375 [13]
  Activity: 10.7%
A-375 [14]
  viability at 4 µM: 71%
HCT-116
  IC50: 18.7 µM
[15]
  inhibition: Dose-dependent effect
[16]
  inhibition: Dose-dependent effect
[17]
  Activity: Not Active
A-375 [18]
  Activity: Non-Toxic
A-375 [19]
  Activity: Dose-dependent effect
A-375 [20]
  viability at 2 µM: 73.7%
[3]
  IC50: 12.8 µM
A-375 [21]
  Activity: 0.652%
A-375 [22]
  Activity: 16.1%
A-375 [23]
  Activity: 10.1%
[24]
  inhibition: Active

## Cc1cccc(C(=O)Nc2cccc(C(=O)Nc3ccc4[nH]ncc4c3)c2)n1
A-375 [1]
  IC50: 7.46 µM
[2]
  IC50: 0.81 µM
HT-29
  IC50: 11.5 µM
HCT-116
  IC50: 25.1 µM
[3]
  IC50: 21.3 µM

## O=C(Nc1cccc(C(=O)Nc2ccc3[nH]ncc3c2)c1)c1ccccc1
A-375 [1]
  IC50: 9.12 µM
[2]
  IC50: 5.22 µM
HT-29
  IC50: 16.1 µM
HCT-116
  IC50: 30.9 µM
[3]
  IC50: 35.1 µM

## O=C(Nc1cccc(C(=O)Nc2ccc3[nH]ncc3c2)c1)c1ccc(Br)cc1
A-375 [1]
  IC50: 5.74 µM
[2]
  IC50: 2.78 µM
HT-29
  IC50: 14.4 µM
HCT-116
  IC50: 29.2 µM
[3]
  IC50: 24.6 µM

## O=C(Nc1cccc(C(=O)Nc2ccc3[nH]ccc3c2)c1)c1ccccc1
A-375 [1]
  IC50: 6.49 µM
[2]
  IC50: 2.11 µM
HT-29
  IC50: 10.6 µM
HCT-116
  IC50: 21.2 µM
[3]
  IC50: 24.6 µM

## O=C(Nc1ccc2[nH]ncc2c1)c1cccc(NC(=O)c2cc(Cl)ccn2)c1
A-375 [1]
  IC50: 4.56 µM
[2]
  IC50: 1.14 µM
HT-29
  IC50: 8.99 µM
HCT-116
  IC50: 19.7 µM
[3]
  IC50: 16.2 µM
